# Bioassay records as filed in PubChem BioAssay.
# A selection: hits, their analogues and other compounds. The true share with any hit is near 0.74%.
# ARFGAP1 inhibitor – inhibits rat ARF GTPase activating protein 1 | 0.26% of 360,000 active | AID 651572 | inhibition, % at 16.5 µM | Arfgap1-stimulated ARF1 GTP hydrolysis, GDP FP detection | Q62848;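 active = inhibition above a per-plate limit, mean inhibition of low control wells plus 3 SD, cut at about 25% in these data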;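 also: 0% = DMSO wells with enzyme and 100% = wells lacking Arfgap1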
#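 Assay system: Rat Arfgap1 GAP domain (His6, aa 1-136), purified enzyme | Buffer or medium: HEPES 25 mM pH 7.5, NaCl 150 mM, MgCl2, DTT | Schedule: GTP hydrolysis reaction 2 h at 25 °C | Signal: FP of antibody-bound GDP Alexa 633 tracer, ex 620/em 688 nm | Measure: Percent inhibition of Arfgap1-stimulated GTP hydrolysis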
# DDE Tn7 FP inh – inhibitors of Tn7 peptide binding to human fibrin DD(E); P02675; AID 720508; FP displacement of FITC-Tn7 peptide from fibrin DD(E); 0% = median of compound wells per plate; inhibition, % at 8.3 µM; 0.13% of 370,000 active;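 active = inhibition above the mean of compounds falling within the control limits plus 3 SD of them, cut at about 14% in these data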;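 also: 0% = plate median of compound wells and 100% = 10 µM Aha-Tn7 peptide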
#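 assay system = human clot-derived fibrin DD(E) complex | quantity = Fibrin-DD(E) at 2 µM final | timing = 10 min preincubation, 3 h with tracer, room temperature | signal = fluorescence polarization | measure = percent inhibition | benchmarks = high control wells with 10 µM unlabelled Aha-Tn7 peptide (full inhibition) | replicates = singlicate testing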
# Tn6 DDE FP – disrupts Tn6 cyclic peptide binding to fibrin D-Dimer-E complex; 0.21% of 370,000 active; inhibition, % at 8.3 µM; Fibrin DD(E) TRITC-Tn6 fluorescence polarization displacement;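 active = inhibition above a per-campaign cutoff: mean of compounds within control limits plus 3 SD, cut at about 15% in these data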;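 also: 0% = median of all compound wells on the plate and 100% = blocking peptide control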
# ASAP1 inh – blocks human ASAP1-stimulated Arf1 GTP hydrolysis; inhibition, % at 16.5 µM; 0.19% of 360,000 active; GDP FP detection; AID 624377; Q9ULH1; in the data active = inhibition above about 25%;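 also: 0% = vehicle with enzyme and substrate and 100% = no enzyme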
# Target sequence (Q9ULH1 325-724 limits assumed): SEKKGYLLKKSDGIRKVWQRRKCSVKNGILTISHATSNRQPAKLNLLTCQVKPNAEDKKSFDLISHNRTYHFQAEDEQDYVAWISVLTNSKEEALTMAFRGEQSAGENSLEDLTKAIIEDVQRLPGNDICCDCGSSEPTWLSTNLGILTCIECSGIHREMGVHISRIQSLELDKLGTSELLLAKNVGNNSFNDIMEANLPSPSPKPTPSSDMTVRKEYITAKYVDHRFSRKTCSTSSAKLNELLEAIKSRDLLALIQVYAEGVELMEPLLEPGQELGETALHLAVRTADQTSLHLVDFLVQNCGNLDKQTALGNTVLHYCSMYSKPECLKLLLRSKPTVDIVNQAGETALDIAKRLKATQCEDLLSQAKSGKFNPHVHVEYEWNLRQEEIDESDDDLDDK
# Tn6 DDE ctr – counter-screen hit for Tn6 peptide-fibrin DD(E) binding disruption | shares compounds with Tn6 DDE FP | TRITC-Tn6 fluorescence polarization displacement; 0% = median of compound wells, not DMSO | inhibition, % at 8.3 µM | 2% of 680 active | AID 720621;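 active = inhibition above the mean of test compounds lying between the control limits plus 3 SD of those, cut at about 14% in these data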;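 also: 0% = median of compound wells and 100% = wells with Aha-Tn7 blocking peptide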
# DDE Tn6 confirm – confirmation of inhibitors of Tn6 binding to human fibrin DD(E) | FP displacement of TRITC-Tn6 peptide from DD(E); 0% = per-plate median of test wells | inhibition, % at 8.3 µM | 10% of 680 active | shares compounds with Tn6 DDE FP | AID 720631;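 active = inhibition above the mean of compounds lying within the control limits plus 3 SD, cut at about 16% in these data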;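 also: 100% = high control wells holding a competing inhibitor peptide at 10 µM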
# Active calls of the source: *; . = not tested or not shown; + = active, no number.
SMILES,ARFGAP1 inhibitor,DDE Tn7 FP inh,Tn6 DDE FP,ASAP1 inh,Tn6 DDE ctr,DDE Tn6 confirm
COc1ccc(NC(=O)c2cn(-c3ccccc3)nc2-c2ccncc2)cc1,-1,-1,0,3,.,.
CNc1nc(Cl)c(SC)c(NCc2cccc(OC)c2)n1,3,-4,17*,11,4,4
CCn1c(CSc2nnc(-c3ccncc3)n2CCOC)nc2cc(C(=O)O)ccc21,-13,2,19*,-3,-2,47*
CCCNC(=O)Nc1ccsc1C(=O)OC,-6,5,15*,10,4,2
c1ccc2c(c1)ncn2CCC1CCCCC1,1,7,18*,2,8,2
CC1CCc2c(sc(NC(=O)Cn3nc(C(F)(F)F)c4c3CCCCC4)c2C#N)C1 (centres undefined),-6,2,17*,-1,9,7
Cc1cc(Nc2cc(C(F)(F)F)cc(C(F)(F)F)c2)cc(=O)n1-c1cc(C(F)(F)F)cc(C(F)(F)F)c1,5,3,-3,-10,.,.
S=C(SCc1cc(Cl)cc2c1OCOC2)N1CCSCC1,-3,6,-7,1,.,.
N#Cc1ccc(OCC(=O)N(C2CCCCC2)C2CCS(=O)(=O)C2)cc1 (centres undefined),5,-1,16*,-9,10,6
NS(=O)(=O)c1ccc(NC(=O)COC(=O)/C(=C/c2cccs2)c2cccs2)cc1,12,-3,19*,11,0,1
Cc1ccc(C2NC(=O)c3[nH]nc(-c4ccccc4)c32)cc1 (centres undefined),-7,-1,0,-3,.,.
Cc1noc(C)c1S(=O)(=O)N(C)C[C@@H]1OCc2cn(nn2)CCCC(=O)N([C@H](C)CO)C[C@H]1C,-1,0,-6,-2,.,.
Cc1nnc2sc(-c3cccc4ccccc34)nn12,3,-1,17*,7,-7,-10
Cc1cccc(N2C(=O)c3cccc4c(N)ccc(c34)C2=O)c1,14,11,9,-2,.,.
CC(C)Cn1c2c(c(O)c(C(=O)Nc3ccc(F)cc3)c1=O)CCCC2,-4,-3,16*,4,1,-3
CCC(CC)C1C(C#N)=C(N)SC(N)=C1C#N,11,6,3,-10,.,.
Cc1cc2ccccc2n1CCNC(=O)Cc1cccc2ccccc12,2,-1,46*,-1,12,9
COc1ccc(S(=O)(=O)NCc2ccc3c(c2)cc(C)n3C)cc1,2,0,51*,2,-4,-7
COc1ccc(NC(=O)Cn2c(=O)cnc3ccccc32)cc1S(=O)(=O)N1CCCCC1,3,-3,27*,-13,4,3
CC1(C)CC(=O)C=C(c2ccccc2-c2cccc(C(N)=O)c2)C1=O,2,0,1,1,.,.
COc1ccc(N2CCN(C(=O)c3sc4ncn(CC(=O)N5CCCCC5)c(=O)c4c3C)CC2)cc1,-7,-3,6,6,.,.
C/C(=N\OC(=O)Nc1ccc(Cl)cc1)c1ccc(F)c(F)c1,11,8,5,5,.,.
Cc1ccc(S(=O)(=O)N2CCN(C(=O)COC(=O)C3CCC3)CC2)cc1,-5,3,18*,-5,11,4
CN(Cc1ccccc1)C(=O)OCc1cn(Cc2ccc(F)cc2F)nn1,.,2,17*,.,6,5
O=C(c1ccncc1)N1CCN(S(=O)(=O)c2cccc(F)c2)CC1,9,3,3,-11,.,.
Clc1ccc(C2=Nn3c(nnc3-c3cccnc3)SC2)s1,-19,2,10,-7,.,.
Cc1nc2ccc([N+](=O)[O-])cc2[nH]1,6,0,-2,3,.,.
CC(C)C[C@@H]1COc2cccc(NC3CC3)c2S(=O)(=O)N1,14,-4,-7,7,.,.
Cc1cc[n+](-c2[nH]c(=O)sc2/C=N/NC([S-])=Nc2ccccc2)cc1,3,6,-5,-10,.,.
